Experimental findings from PubChem BioAssay are described below.

One may read the inhibition as the change of the read-out against control, counted positive when it falls.

Assay [1] is described as follows: inhibitors of TNFa-induced NFkB p65 translocation, primary screen, imaging, HUVEC, MLSMR starter and 10KST1 sets (AID 438;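 active means inhibition above 20% together with a positive visual image hit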;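 further: compound added about 3h40 before a 20 min TNFalpha stimulation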;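 on inhibition: signal is the nuclear over cytoplasmic p65 intensity ratio per well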). To be noted: HUVEC TNFa-induced p65 nuclear translocation; cell count: measured here: nuclei count (cytotoxicity indicator), at 2.08 µM; inhibition: at 2 µM, stronger effect = higher value, 0% TNFa-plus-vehicle, 100% no-TNFa wells.
The nature of assay [2]: endothelial E-selectin expression blockers – imaging, HUVEC, immunofluorescence, MLSMR starter and 10KST1 sets, primary screen (AID 487;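 active means visually confirmed hit in the image check and inhibition above 20%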;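 on inhibition: signal is fraction of cell area covered by stained E-selectin grains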;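 on nuclei count: 100% = median nuclei count of all wells on the same plate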). Conditions: HUVEC TNFalpha-induced E-selectin immunofluorescence imaging, at 2 µM; inhibition: stronger effect = higher value; nuclei count: measured here: cell number, toxicity.
A short description of assay [3]: Primary imaging screen for DUSP6 inhibitors that restore phospho-Erk in transfected HeLa cells, chemical complementation (AID 609;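 active means compounds giving at least 50% inhibition in the cell-based MKP-3 phosphatase rescue imaging test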;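 on inhibition: phospho-Erk level distribution per well compared with pooled transfected vehicle control wells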). Conditions: HeLa MKP-3 transfected, phospho-Erk imaging KS statistic, at 10 µM, cells stimulated with TPA for 15 min.
Assay [4] has as its target Dual specificity protein phosphatase 6 (Homo sapiens) (UniProt Q16828). Described as above. Conditions: HeLa MKP-3 transfected, phospho-Erk imaging KS statistic; at 10 µM; stronger effect = higher value; cells stimulated with TPA for 15 min.
Assay [5] addresses Voltage-gated potassium channel subunit beta-2 (Rattus norvegicus) (UniProt P62483). As to the kind of experiment: inhibitors of rat Kvbeta2 reductase activity – biochemical, NADPH fluorescence, primary screen (AID 622;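 active means fluorescence slope higher than the sample average by over 3 SD, cut at about -0.22 in these data, passing the limit was not always enough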;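 further: slope of raw intensity against log time taken from 70 to 1610 s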). Conditions: recombinant KvBeta, 4-cyanobenzaldehyde reduction, at 10 µM, stronger effect = higher value.
Assay [6] has the same target. In words: enhancers of rat Kvbeta2 NADPH turnover – biochemical, NADPH fluorescence, primary screen (AID 623;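 active means NADPH fluorescence slope more negative than the mean of all samples by about 3 SD, 99.7% confidence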;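 further: fluorescence intensity change per second fitted from 20 to 320 s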). To be noted: Recombinant KvBeta, NADPH fluorescence decrease slope, 10 min; at 10 µM; stronger effect = lower value.
Assay [7] has as its target Muscarinic acetylcholine receptor M4 (Homo sapiens) (UniProt P08173). In words: M4-linked GIRK flux change, two-sided – cell-based, HEK293 M4/GIRK, thallium flux, BTC-AM, M4 allosteric agonist project, primary screen (AID 625;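 active means fluorescence slope after compound addition differing from the mean of all tested samples at 99.7% confidence, mostly higher but some lower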;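 further: thallium influx through GIRK channels coupled to M4 in HEK293 cells with BTC-AM dye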). To be noted: at 10 µM, actives lie on both sides. Summed up:
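Material – HEK293 cells with M4 receptor and GIRK channels · Buffer or medium – pH 7.3 thallium assay buffer · Doses – one dose, 10 µM final · Timing – cells overnight at 37 °C, BTC-AM loading 1 h, reads 2 min total · Measured by – kinetic fluorescence with BTC-AM dye · Controls – carbachol and DMSO controls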

The nature of assay [8]: inhibitors of larval lipid processing in zebrafish, primary screen, whole organism, PED6 fluorescence, gall bladder and intestine (AID 686;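 active means a full or partial loss of lipid-probe fluorescence in the fish gall bladder, intestine or both, judged by eye; inactive means no fluorescence loss, or compound toxic to the fish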;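 further: larvae 5 to 7 days old with five fish per well; signal comes from phospholipase A2 cleavage of quenched PED6 carried via bile; overnight exposure to compound and PED6 before scoring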). Conditions: Zebrafish larvae PED6 lipid processing, fluorescence scoring; screened at 20 µM (by protocol). Summed up:
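system = live zebrafish larvae aged 5-7 days, whole organism | probe or stimulus = ingested quenched lipid PED6 at 100 nM | doses = 20 µM single dose | timing = overnight exposure | detection = fluorescence microscopy with visual scoring of gall bladder and intestine | read-out = visual per-well fluorescence inhibition score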

Assay [9] is described as follows: loss of swimming-algae plug formation – whole organism, Chlamydomonas reinhardtii, WT vs cilia-less mutant, absorbance, 96-well, primary screen (AID 463189).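 Further: 0% = wild type cc124 cells in DMSO and 100% = ciliumless bld1 mutant cells.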 Conditions: Chlamydomonas reinhardtii gravitaxis, OD600 absorbance, 2 days; at 10 µM; stronger effect = higher value.
[10] abbreviates: measured here: cell density z-score.
[11] abbreviates: measured here: nuclear c-Myc green intensity z-score.
The mark [12] stands for this setting: measured here: nuclear pErk red intensity z-score, stronger effect = higher value.

Calls of active or inactive are those of the source.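 How the source made its calls, unless noted: active means inhibition at or above 50% relative to wild type and mutant plate controls; inactive means inhibition below 50%.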

Muscarinic acetylcholine receptor M4 (Homo sapiens), sequence (P08173 whole entry, looked up): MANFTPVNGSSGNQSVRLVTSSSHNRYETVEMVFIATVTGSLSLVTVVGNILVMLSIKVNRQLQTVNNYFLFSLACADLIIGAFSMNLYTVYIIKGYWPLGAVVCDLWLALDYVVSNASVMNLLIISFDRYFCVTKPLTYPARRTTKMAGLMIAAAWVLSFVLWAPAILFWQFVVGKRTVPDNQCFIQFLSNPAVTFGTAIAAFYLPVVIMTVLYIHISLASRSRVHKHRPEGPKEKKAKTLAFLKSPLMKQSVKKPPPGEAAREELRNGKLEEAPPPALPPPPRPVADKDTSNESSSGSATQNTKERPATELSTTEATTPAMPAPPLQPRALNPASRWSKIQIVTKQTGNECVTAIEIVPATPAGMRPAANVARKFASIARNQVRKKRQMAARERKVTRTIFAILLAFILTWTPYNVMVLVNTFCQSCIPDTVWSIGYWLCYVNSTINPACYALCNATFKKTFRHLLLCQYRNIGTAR
Dual specificity protein phosphatase 6 (Homo sapiens), sequence (Q16828 whole entry, looked up): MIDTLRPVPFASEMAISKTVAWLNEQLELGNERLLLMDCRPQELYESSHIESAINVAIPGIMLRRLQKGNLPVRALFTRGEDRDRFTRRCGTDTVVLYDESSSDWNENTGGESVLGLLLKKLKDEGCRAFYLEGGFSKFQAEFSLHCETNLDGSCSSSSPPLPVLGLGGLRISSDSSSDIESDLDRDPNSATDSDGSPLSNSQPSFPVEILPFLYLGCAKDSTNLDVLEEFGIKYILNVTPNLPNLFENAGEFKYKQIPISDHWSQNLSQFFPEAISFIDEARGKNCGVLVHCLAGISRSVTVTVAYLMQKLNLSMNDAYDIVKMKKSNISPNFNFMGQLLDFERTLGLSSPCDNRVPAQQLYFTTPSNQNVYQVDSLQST
Voltage-gated potassium channel subunit beta-2 (Rattus norvegicus), sequence (P62483 whole entry, looked up): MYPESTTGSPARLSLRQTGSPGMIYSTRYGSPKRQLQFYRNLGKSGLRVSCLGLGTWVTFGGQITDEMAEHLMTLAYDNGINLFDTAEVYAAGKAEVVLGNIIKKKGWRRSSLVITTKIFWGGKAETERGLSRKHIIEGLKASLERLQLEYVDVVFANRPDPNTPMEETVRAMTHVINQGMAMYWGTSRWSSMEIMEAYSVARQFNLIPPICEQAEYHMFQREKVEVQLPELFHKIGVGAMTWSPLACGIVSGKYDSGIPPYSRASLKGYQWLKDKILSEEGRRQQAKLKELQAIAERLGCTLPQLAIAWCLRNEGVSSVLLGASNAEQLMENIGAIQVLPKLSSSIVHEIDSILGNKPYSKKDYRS

For `Cc1cc(NCCNC2=CC(=O)CCC2)nc2ccccc12`, in [1], the cell count stood at 473. Further, the inhibition is -10.2% (inactive) in assay [1], -41.3% (inactive) in assay [2], -3.97% (inactive) in assay [4] and -12.8% (inactive) in [9]. For the same compound, the nuclei count in [2] was determined as 148%. In addition, the z-score in assay [3] (setting [10]) was -0.963; in assay [3] (setting [11]), 1.28; in assay [3] (setting [12]), -0.176. The fluorescence slope in assay [5] was -0.431 (inactive); in assay [7], 0.0072 (inactive). Besides, the NADPH fluorescence slope in [6] is -4.6e-05 (inactive). For the same compound, the outcome in assay [8] was inactive.
Regarding `Cn1c(=O)[nH]c(=O)c2c1nc(Br)n2CCSc1ncccn1`, in assay [1], the cell count is 643. The inhibition in [1] was -7.6% (inactive); in [2] it was -107% (inactive); in assay [4], -2.59% (inactive); in assay [9], 13.2% (inactive). This compound also yielded a nuclei count in [2] of 179%. Moreover, the results for the z-score in assay [3] (setting [10]), in assay [3] (setting [11]) and in assay [3] (setting [12]) were 0.65, -0.91 and -0.622, respectively. The fluorescence slope in assay [5] was -0.446 (inactive); in assay [7], 0.00519 (inactive). Moreover, the NADPH fluorescence slope in [6] was -4.5e-05 (inactive). Besides, the call in [8] was inactive.
`CN(C)c1nc(OCCNC(=O)Nc2ccccc2)nc(N(C)C)n1`: the cell count in [1] is 519. Moreover, the inhibition was -7.6% (inactive) in assay [1], -47.8% (inactive) in assay [2], 5.42% (inactive) in assay [4] and 36.3% (inactive) in [9]. Moreover, the nuclei count in assay [2] was determined as 104%. Moreover, the z-score in [3] (setting [10]) was 0.724; in assay [3] (setting [11]) it was -0.537; in assay [3] (setting [12]), -0.187. Also, the fluorescence slope is -0.522 (inactive) in assay [5] and 0.00455 (inactive) in assay [7]. In addition, in assay [6], the NADPH fluorescence slope is 5.3e-05 (inactive). For the same compound, the outcome in assay [8] was inactive.
For the compound `CCOC(=O)C1CCCN(c2nc3ccccc3nc2C(C#N)C(=O)OC(C)COC)C1` (centres undefined), the cell count in assay [1] came out at 683. Moreover, the inhibition is -5.4% (inactive) in [1], -63% (inactive) in [2], -5.81% (inactive) in [4] and 23.6% (inactive) in [9]. The compound also registered a nuclei count in [2] of 204%. In addition, the z-score in [3] (setting [10]) was -1; in [3] (setting [11]), 0.049; in [3] (setting [12]) it was 0.811. Besides, the fluorescence slope in assay [5] is -0.495 (inactive); in assay [7], 0.00181 (inactive). Also, in [6], the NADPH fluorescence slope was -0.000103 (inactive). Further, the result in assay [8] was inactive.
For `CC(C)OC(=O)c1c2nc3ccccc3nc2n2c1[nH]c(=O)c1ccccc12`, in assay [1], the cell count was 519. Further, the inhibition in assay [1] was 4% (inactive); in assay [2], -30.4% (inactive); in assay [4], 16.5% (inactive); in assay [9] it was 6.9% (inactive). The same compound had a nuclei count in assay [2] of 96.9%. For the same compound, the results for the z-score in assay [3] (setting [10]), in [3] (setting [11]) and in [3] (setting [12]) were 1.31, -1.51 and -0.702, respectively. Also, the fluorescence slope in assay [5] was -0.445 (inactive); in assay [7], 0.069 (active). The NADPH fluorescence slope in [6] was 2e-05 (inactive). For the same compound, the outcome in assay [8] was inactive.
Take `Nc1nnnn1N=C1CCCCC1`: the cell count in assay [1] was 662. For the same compound, the inhibition is -3.4% (inactive) in assay [1], -120% (inactive) in assay [2], -2.29% (inactive) in [4] and 2.87% (inactive) in [9]. For the same compound, the nuclei count in assay [2] worked out at 170%. For the same compound, the figures for the z-score in [3] (setting [10]), in [3] (setting [11]) and in [3] (setting [12]) were 0.907, -0.604 and -0.484, respectively. The fluorescence slope was -0.493 (inactive) in assay [5] and 0.00643 (inactive) in [7]. Further, in assay [6], the NADPH fluorescence slope is -3.7e-05 (inactive). Moreover, the compound was called inactive in [8].
Regarding `Cn1c(=O)c2c(nc(Oc3ccc4c(c3)OCO4)n2Cc2ccc(Br)cc2)n(C)c1=O`, the cell count in assay [1] was 619. Further, the inhibition was 8.1% (inactive) in assay [1], -44% (inactive) in assay [2], 7.93% (inactive) in assay [4] and 29.5% (inactive) in assay [9]. The nuclei count in assay [2] came out at 123%. The z-score in [3] (setting [10]) was 0.319; in [3] (setting [11]), -0.507; in assay [3] (setting [12]), 0.317. Further, the fluorescence slope was -0.562 (inactive) in assay [5] and 0.00702 (inactive) in assay [7]. Besides, the NADPH fluorescence slope in assay [6] is -3.8e-05 (inactive). In assay [8], the result was inactive.
In the case of `O=C(NCC(F)(F)F)Nc1nnc(C(F)(F)F)s1`, the cell count in [1] came to 731. Moreover, the inhibition is 2.9% (inactive) in assay [1], -80.8% (inactive) in assay [2], 27.5% (inactive) in assay [4] and -1.99% (inactive) in assay [9]. In assay [2], the nuclei count was determined as 166%. Besides, the z-score in assay [3] (setting [10]) is -0.948; in assay [3] (setting [11]) it was -0.154; in [3] (setting [12]), 0.77. Moreover, the results for the fluorescence slope in assay [5] and in assay [7] were -0.429 (inactive) and 0.00508 (inactive), respectively. Further, the NADPH fluorescence slope in assay [6] is -5.4e-05 (inactive). Besides, the outcome in assay [8] was inactive.
For `COc1ccc(/C(O)=C2\C(=O)C(=O)N(CCN(C)C)C2c2cccc(OC)c2OC)cc1Cl` (centres undefined), the cell count in assay [1] was 629. Besides, the inhibition is -9.8% (inactive) in assay [1], -43.6% (inactive) in [2], 11.4% (inactive) in assay [4] and 10.3% (inactive) in [9]. The same compound gave a nuclei count in assay [2] of 170%. Moreover, the values for the z-score in [3] (setting [10]), in assay [3] (setting [11]) and in [3] (setting [12]) were -0.541, -0.411 and -0.226, respectively. Further, the fluorescence slope in assay [5] is -0.443 (inactive); in assay [7] it was 0.00451 (inactive). The NADPH fluorescence slope in assay [6] is -3.1e-05 (inactive). In addition, in assay [8], the compound was classed as inactive.
In the case of `O=C(c1ccc2c3c(cccc13)C(=O)N(O)C2=O)N1CCCCC1`, in assay [1], the cell count came to 583. For the same compound, the inhibition is -6.7% (inactive) in [1], 65.6% (active) in assay [2], 35.1% (inactive) in assay [4] and 35.8% (inactive) in [9]. In assay [2], the nuclei count stood at 92.9%. In addition, the figures for the z-score in [3] (setting [10]), in assay [3] (setting [11]) and in assay [3] (setting [12]) were 1.73, -0.867 and -1.15, respectively. The fluorescence slope in assay [5] was -0.426 (inactive); in assay [7], 0.00526 (inactive). For the same compound, the NADPH fluorescence slope in [6] is -3.2e-05 (inactive). The result in [8] was inactive.
Take `Cn1c(Cn2cnc(Cl)c2Cl)nc2ccccc21`: the cell count in [1] stood at 583. Further, the inhibition in [1] is 0.2% (inactive); in assay [2], -75.8% (inactive); in assay [4], 12.8% (inactive); in assay [9], 21.9% (inactive). The same compound gave a nuclei count in assay [2] of 138%. Further, the z-score in assay [3] (setting [10]) came to 0.873; in [3] (setting [11]), 1.34; in assay [3] (setting [12]), 0.561. The fluorescence slope in assay [5] was -0.454 (inactive); in assay [7], 0.00447 (inactive). In [6], the NADPH fluorescence slope was -8.5e-05 (inactive). For the same compound, the call in assay [8] was inactive.
Turning to `Cn1c(=O)c2c(nc(NCc3ccc4c(c3)OCO4)n2Cc2ccccc2Cl)n(C)c1=O`, the cell count in assay [1] was determined as 634. In addition, the inhibition was -6% (inactive) in [1], -29.1% (inactive) in [2], -2.09% (inactive) in [4] and -8.68% (inactive) in [9]. Besides, in assay [2], the nuclei count was 104%. Also, the z-score was determined as 0.0435 in [3] (setting [10]), 2.04 in assay [3] (setting [11]) and 0.82 in assay [3] (setting [12]). Moreover, the fluorescence slope is -0.41 (inactive) in assay [5] and 0.00449 (inactive) in assay [7]. In [6], the NADPH fluorescence slope is -9.6e-06 (inactive). The call in assay [8] was inactive.
For the compound `COc1cc(S(=O)(=O)N2CCN(C)CC2)c(OC)cc1Br`, the cell count in [1] was determined as 616. Further, the inhibition in [1] is 13.9% (inactive); in assay [2] it was -43.1% (inactive); in [4], 1.63% (inactive); in assay [9], 21% (inactive). The same compound showed a nuclei count in [2] of 114%. The z-score was 0.0206 in assay [3] (setting [10]), -1.18 in [3] (setting [11]) and -0.865 in assay [3] (setting [12]). Further, the fluorescence slope in assay [5] is -0.424 (inactive); in assay [7] it was 0.00502 (inactive). Besides, in assay [6], the NADPH fluorescence slope is -3.6e-05 (inactive). Further, the call in [8] was inactive.
